Converted amounts (≈) assume the structure as drawn. The source made the active and inactive calls. No cut-off for these calls is given here. Bounds are passed on as bounds.

The record followed here is ChEMBL document CHEMBL1154107, “Inhibitors of VIM-2 by screening pharmacologically active and click-chemistry compound libraries” (Bioorg Med Chem, 2009).

The nature of assay [1]: Inhibition of VIM2 using CCF2 as substrate at 44 uM after 15 mins by FRET assay. The procedure, abridged: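 VIM-2 (0.1 nM final) in 50 mM HEPES, 50 μM ZnSO4, 0.05% Brij 35, pH 7.1, preincubated 15 min at RT with compound; CCF2-FA added to 10 μM, 25 min at RT, stopped with EDTA. Ratiometric fluorescence read at excitation 409 nm, emission 460/535 nm. Triplicate ten-point 1:3 dilutions; IC50 from four-parameter fit of ratio data.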

Assay [2] is described as follows: Inhibition of TEM-1 using nitrocefin as substrate after 15 mins by microtiter plate assay.
Assay [3] relates to Escherichia coli. In words: Antibacterial activity against imipenem-resistant Escherichia coli BL21(DE3) expressing VIM2 gene after 18 hrs by twofold serial broth dilution method. It is filed as functional. Put shortly:
(§1)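 Two-fold serial broth dilution MIC per CLSI, 10-point dilutions in Iso-Sensitest broth, 2 mL tubes. BL21 grown 5 h at 37°C in LB (kanamycin 30 μg/mL for pET-9a VIM-2 transformants). Inoculum 5 × 10^5 CFU/mL; shaken ≥18 h at 37°C aerobically.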
For orientation: In broth dilution the organism is exposed to a series of concentrations in liquid medium.

The next assay has as its system Enterobacter cloacae. Kind of assay: Inhibition of Enterobacter cloacae AmpC using nitrocefin as substrate at 25 uM after 15 mins by microtiter plate assay.
In assay [4] the test system is Escherichia coli. In words: Antibacterial activity against imipenem-non resistant Escherichia coli BL21(DE3) after 18 hrs by twofold serial broth dilution method. It is filed as functional. Put shortly: as §1
The nature of assay [5]: Inhibition of VIM2 using nitrocefin as substrate by rapid dilution method.
Assay [6] is described as follows: Inhibition of Enterobacter cloacae AmpC using nitrocefin as substrate after 15 mins by microtiter plate assay.
Assay [7] in a line: Inhibition of VIM2 using CCF2 as substrate after 15 mins by FRET assay.
Assay [8] is described as follows: Inhibition of VIM2 using nitrocefin as substrate at 56 uM after 15 mins by microtiter plate assay.
The nature of assay [9]: Inhibition of IMP1 using nitrocefin as substrate at 56 uM after 15 mins by microtiter plate assay.
A short description of assay [10]: Inhibition of IMP1 using nitrocefin as substrate after 15 mins by microtiter plate assay.
Assay [11] is described as follows: Inhibition of TEM-1 using nitrocefin as substrate at 25 uM after 15 mins by microtiter plate assay.
Assay [12] is described as follows: Inhibition of VIM2 using nitrocefin as substrate after 15 mins by microtiter plate assay.
Assay [13] deals with Escherichia coli BL21(DE3). In words: Inhibition of VIM2 in imipenem-resistant Escherichia coli BL21(DE3) assessed as potentiation of imipenem-induced bactericidal activity at 50 uM after 18 hrs by twofold serial broth dilution method.
The subject of assay [14] is Escherichia coli BL21(DE3). In words: (§2) Inhibition of VIM2 in imipenem-resistant Escherichia coli BL21(DE3) assessed as potentiation of imipenem-induced bactericidal activity at […] after 18 hrs by checkerboard microdilution method.
The test system of assay [15] is Escherichia coli BL21(DE3). Described as §2. The source holds these as a separate data set.
The subject of assay [16] is Escherichia coli. In words: Bacteriostatic activity against imipenem-resistant Escherichia coli BL21(DE3) expressing VIM2 gene at […] after 24 hrs by broth microdilution method. In kind it is functional.
Assay [17] relates to Escherichia coli BL21(DE3). Kind of assay: Inhibition of VIM2 in imipenem-resistant Escherichia coli BL21(DE3) assessed as potentiation of imipenem-induced bactericidal activity at 4.2 ug/mL after 18 hrs by checkerboard microdilution method. The procedure, abridged: (§3)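 Checkerboard in 96-well plates, 0.2 mL. […] BL21/VIM-2 pre-grown 5 h at 37°C with kanamycin; inoculum 1 × 10^6 CFU/mL. Shaken ≥18 h at 37°C. MIC read per CLSI; synergy by ΣFIC; QC strain ATCC 35218.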

Assay [18] deals with Escherichia coli. In words: Bactericidal activity against imipenem-non resistant Escherichia coli BL21(DE3) at […] after 24 hrs by broth microdilution method. In kind it is functional.
Assay [19] has as its system Escherichia coli. In words: Bactericidal activity against imipenem-resistant Escherichia coli BL21(DE3) expressing VIM2 gene at […] after 24 hrs by broth microdilution method. It is filed as functional.
Assay [20] has as its system Escherichia coli. Kind of assay: Bacteriostatic activity against imipenem-non resistant Escherichia coli BL21(DE3) at […] after 24 hrs by broth microdilution method. It is filed as functional.
A short description of assay [21]: Inhibition of IMP1 in Escherichia coli.
The subject of assay [22] is Escherichia coli. Kind of assay: Bactericidal activity against imipenem-resistant Escherichia coli BL21(DE3) expressing VIM2 gene at […] up to 6 hrs by broth microdilution method. In kind it is functional.
For assay [23], the system named is Escherichia coli. Kind of assay: Bactericidal activity against imipenem-non resistant Escherichia coli BL21(DE3) at […] up to 6 hrs by broth microdilution method. It is filed as functional.
The subject of assay [24] is Escherichia coli. Kind of assay: Bactericidal activity against imipenem-non resistant Escherichia coli BL21(DE3) at […] after 6 hrs by broth microdilution method. In kind it is functional.
Assay [25] can be described thus: Inhibition of VIM2 using CCF2 as substrate at 36 uM after 15 mins by FRET assay. The procedure, abridged:
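FRET endpoint assay in 50 mM HEPES, 50 μM ZnSO4, 0.05% Brij 35, pH 7.1. VIM-2 (0.1 nM final) preincubated 15 min at RT with compound. CCF2-FA added to 10 μM final, 25 min at RT, stopped with EDTA. Excitation 409 nm, emissions 460 and 535 nm, read as ratio. Triplicate dilution series starting at 56 μM nominal.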

The test system of assay [26] is Escherichia coli BL21(DE3). In words: Inhibition of VIM2 in imipenem-resistant Escherichia coli BL21(DE3) assessed as potentiation of imipenem-induced bactericidal activity at 4.5 ug/mL after 18 hrs by checkerboard microdilution method. Put shortly: as §3
Assay [27] is described as follows: Inhibition of IMP1 using nitrocefin as substrate at 140 uM after 15 mins by microtiter plate assay.
Assay [28] has as its system Escherichia coli. In words: Bactericidal activity against imipenem-resistant Escherichia coli BL21(DE3) expressing VIM2 gene at […] after 6 hrs by broth microdilution method. In kind it is functional.
For assay [29], the system named is Escherichia coli BL21(DE3). In words: Inhibition of VIM2 in imipenem-resistant Escherichia coli BL21(DE3) assessed as potentiation of imipenem-induced bactericidal activity at 8.9 ug/mL after 18 hrs by checkerboard microdilution method. The procedure, abridged:
as §3

For assay [30], the system named is Escherichia coli. In words: Selectivity ratio of MIC for imipenem-resistant Escherichia coli BL21(DE3) expressing VIM2 gene to MIC for imipenem-non resistant Escherichia coli BL21(DE3). In kind it is functional.
The nature of assay [31]: Inhibition of VIM2 using nitrocefin as substrate at 15 uM after 15 mins by microtiter plate assay.

Usually inhibition stands for the relative decrease from the control value, in per cent. What is called IC50 is the concentration that gives 50% inhibition. The MIC is the lowest concentration that inhibits growth of the organism. A low value points to inhibition by little substance. As usually defined, the Ki is a measure of affinity in units of concentration, obtained from inhibition or displacement. A higher Ki goes with weaker binding. For `COCc1nn[nH]c1CNS(=O)(=O)c1ccc(I)cc1`, the inhibition worked out at 90% in assay [1]; 0% with Enterobacter cloacae; 74% in assay [8]; 0% in assay [9]; 0% in assay [11]. The IC50 in assay [2] was over 25 µM; in assay [6] it was over 25 µM; in assay [7] it was 4.1 µM; in [10] it was over 56 µM; in assay [12] it was 7.3 µM. For the same compound, the minimal inhibitory concentration (MIC) against Escherichia coli [3] and in the assay with Escherichia coli [4] was over 60 µg/mL each time. The compound also came in with a Ki in assay [5] of 1.41 µM. Besides, the result in assay [13] was inactive.
Turning to 4-CHLOROMERCURIBENZOIC ACID, the IC50 in assay [2] and in assay [6] was over 25 µM throughout.
As to `O=C1c2c(O)ccc(O)c2C(=O)c2c(NCCNCCO)ccc(NCCNCCO)c21`, the result in assay [14], in assay [15], in [17] and in assay [13] was Active. Besides, the result in the assay with Escherichia coli [16], in the assay with Escherichia coli [18], with Escherichia coli [19] and in the assay with Escherichia coli [20] was inactive.
In the assay with Escherichia coli [4], `C[C@@H](O)[C@H]1C(=O)N2C(C(=O)O)=C(SCCNC=N)C[C@H]12` [IMIPENEM ANHYDROUS] displayed an MIC of 0.2 µg/mL (≈ 0.668 µM).
With `O=C(O)CC(Cc1ccccc1Cl)C(=O)O` (stereo not given), the Ki in assay [21] is 3.3 µM; in [10], 1.6 µM. Moreover, the values for the half-inhibitory concentration (IC50) in assay [7], in [10] and in [12] were 50 µM, 1.6 µM and 33 µM, respectively.
On to 4-[sequence] ACID, for which the result (in the assay on Escherichia coli [22]; in assay [15]; in the assay on Escherichia coli [23]; in assay [26]; in assay [29]; in assay [13]) was Active. In addition, the outcome in the assay with Escherichia coli [16], in the assay with Escherichia coli [24], in the assay on Escherichia coli [28] and in the assay with Escherichia coli [20] was inactive. Further, the MIC with Escherichia coli [3] and against Escherichia coli [4] was 17.9 µg/mL throughout. Besides, the inhibition in [25] amounted to 83%; in the assay with Enterobacter cloacae, 0%; in [27] it was 0%; in assay [11], 0%; in assay [31], 80%. The Ratio in the assay on Escherichia coli [30] was determined as 9.
Regarding `Cc1ccc(Cl)cc1N1CCN(Cc2nn[nH]c2CNS(=O)(=O)c2ccc(I)cc2)CC1`, in assay [8], the inhibition is 0%. Moreover, in assay [12], the half-inhibitory concentration (IC50) is over 56 µM.
For `C#CCCOCc1nn[nH]c1CNS(=O)(=O)c1ccc(I)cc1`, the inhibition in assay [1] was 76%; with Enterobacter cloacae, 0%; in [8], 79%; in assay [9] it was 0%; in assay [11], 0%. The IC50 in assay [2] was over 25 µM; in assay [6] it was over 25 µM; in [7], 1.3 µM; in [10], over 56 µM; in [12] it was 3.3 µM. Moreover, the MIC with Escherichia coli [3] and against Escherichia coli [4] was over 60 µg/mL throughout. Also, the inhibition constant Ki in assay [5] was 0.41 µM. Further, the outcome in assay [13] was inactive.
`CC1(C)OCC(COCc2nn[nH]c2CNS(=O)(=O)c2ccc(I)cc2)O1` (stereo not given): the inhibition in assay [8] stood at 31%. In assay [12], this compound yielded an IC50 of over 56 µM.
For `O=S(=O)(NCc1[nH]nnc1CN1CCN(c2ccc(Cl)c(Cl)c2)CC1)c1ccc(I)cc1` the same measures were 5% and over 56 µM.
On the same counts, the results for `Cn1cc(Cc2nn[nH]c2CNS(=O)(=O)c2ccc(I)cc2)c2ccccc21` are 11% and over 56 µM.
